In the library only some 4.4% were active in any assay of this set; here they are far more common.
SENP1 FRET inh: SENP1 (human) catalytic domain inhibition; Q9P0U3; recombinant SENP1 catalytic domain, CyPet-SUMO1-YPet FRET cleavage; inhibition, % at 10 µM; 360,000 compounds, 0.21% hits; AID 624204;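 active = inhibition at least 30% at 10 µM, raw YFP signal under a set limit, fluorescence ratio 0.5 to 1.5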
Target sequence (Q9P0U3 419-644 limits assumed): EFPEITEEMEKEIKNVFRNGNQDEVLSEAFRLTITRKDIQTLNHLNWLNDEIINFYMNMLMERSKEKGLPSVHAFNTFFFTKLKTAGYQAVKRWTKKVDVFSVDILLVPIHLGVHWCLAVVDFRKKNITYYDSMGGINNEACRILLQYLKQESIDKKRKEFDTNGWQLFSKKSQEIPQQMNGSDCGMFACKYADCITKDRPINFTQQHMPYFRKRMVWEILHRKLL
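Test system: hSENP1 catalytic domain, recombinant; Amount: 20 pM final SENP1 enzyme; Medium: Tris pH 8 buffer plus EDTA, NaCl, BME, BSA, NP40, catalase; Schedule: 50 min enzyme reaction, room temperature, light-protected; Technique: FRET fluorescence in CFP and YFP emission channels; Controls: no-enzyme wells low, DMSO-plus-enzyme wells high control.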
EBI2 block: blocks human EBI2 receptor beta-arrestin signaling; 360,000 compounds, 0.81% hits; EBI2 beta-arrestin recruitment, luminescence, 7a,25-OHC stimulated; inhibition, % at 5 µM; AID 651636; in the data active = inhibition above about 38%;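 note: enzyme fragment complementation signal reports receptor beta-arrestin coupling in cells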
NR3A LBD binder: NR3A (human) ligand-binding domain modulation; 340,000 compounds, 2.5% hits; AID 1259313; Tm shift relative to glycine control, % at 25 µM; NR3A LBD differential scanning fluorimetry, Tm shift; 0% = protein alone, 100% = glycine-bound protein;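 active = melting temperature shift of at least 10% of the positive control shift, at one fixed dose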
MPTP inh: inhibitors of mitochondrial permeability transition pore; isolated mouse mitochondria, Ca2+ swelling absorbance, 30 min; inhibition, % at 10 µM; 360,000 compounds, 1.4% hits; AID 602449;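 active = inhibition of 50% or more, scaled per plate between neutral and stimulator controls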
MPTP counter: mitochondrial membrane potential, counter-screen; shares compounds with MPTP inh; isolated mitochondria, Rhodamine 123 fluorescence; inhibition, % at 10 µM; 5,000 compounds, 78% hits; in the data active = inhibition above about 22%
MPTP swell DR: dose response confirmation of mitochondrial permeability transition pore inhibitors | shares compounds with MPTP inh | isolated mitochondria swelling, absorbance | IC50, µM | 780 compounds, 58% hits | AID 651561; in the data active = IC50 below about 20 µM
MPTP cs DR: active in counter-screen for permeability transition pore inhibitors. 780 compounds, 49% hits. IC50, µM. isolated mitochondria counterscreen, fluorescence read-out. shares compounds with MPTP inh; in the data active = IC50 below about 80 µM
Large screens that a line does not name were inactive (follow-up assays come after a bar, where shown).

Fc1ccccc1CNCCC(Cc1ccccc1)c1ccc2c(c1)OCO2 (centres undefined)	MPTP inh 85.2 | MPTP counter inactive | MPTP swell DR 5.4 | MPTP cs DR 16.1
Cc1nc2sc(C(=O)c3ccccc3)c(N)c2c(C)c1C	none
O=C(Nc1ccccc1)c1cccc2c(Br)cccc12	none
C#CCOCCOCCOCCNc1nc(N2CCN(C(=O)[C@H]([C@@H](C)CC)n3cc([C@@H](N)CC(C)C)nn3)CC2)nc(N2CCN(C(=O)[C@H](CCCCN)n3cc([C@@H](N)C(C)CC)nn3)CC2)n1 (some centres undefined)	MPTP inh 76 | MPTP counter inactive | MPTP swell DR 2.4 | MPTP cs DR inactive
Cc1cc(F)ccc1C(O)c1ncc(-c2ccc(Oc3ccccc3)cc2)[nH]1 (centres undefined)	none (no result: NR3A LBD binder)
COc1ccc([N+](=O)[O-])cc1NC(=O)CSc1ccc2ccccc2c1	MPTP inh 62 | MPTP counter 31
CC(Sc1ccc(Cl)cc1)C(=O)Nc1ccc2c(c1)OCO2 (centres undefined)	none
Cc1ccc(OCCNS(=O)(=O)c2ccc(N3CCCC3=O)cc2)cc1C	MPTP inh 104 | MPTP counter 92
COc1ccc(CCN(C)c2ccc(S(=O)(=O)N3CCCC3)cc2[N+](=O)[O-])cc1OC	none
CCCCCCc1cc2cc(C(=O)Nc3ccccc3OC)c(=O)oc2cc1O	MPTP inh 57.0 | MPTP counter inactive | MPTP swell DR 2.57 | MPTP cs DR <2.5
O=C(CNc1cccc(S(=O)(=O)N2CCCCC2)c1)Nc1ccc(C(F)(F)F)cc1	MPTP inh 81.0 (no result: NR3A LBD binder) | MPTP counter 76.4
Cc1ccc(C)c(OCC(=O)Nc2ccc3c(c2)OCO3)c1C	none
CC(=O)c1sc(NC(=O)C2CC(=O)N(Cc3ccccc3)C2)nc1-c1ccccc1 (centres undefined)	none
O=C(CCSc1nc2ccccc2s1)N/N=C/c1c(O)ccc2ccccc12	MPTP inh 77.0 | MPTP counter 63.0
Cc1ccc(CNC(=O)C(=O)NCC2OCCN2S(=O)(=O)c2ccc(Cl)cc2)cc1 (centres undefined)	none
CCCC1NC(=O)c2cccnc2-n2c1nc1ccc(C)cc1c2=O (centres undefined)	none (no result: NR3A LBD binder)
CC(=O)c1cccc(NS(=O)(=O)c2ccc(N/C=C/C(=O)c3ccc(F)cc3)cc2)c1	NR3A LBD binder 18, MPTP inh 108 | MPTP counter 94
O=C(Nc1cc(Sc2nc3ccccc3s2)cc([N+](=O)[O-])c1)c1cccc(F)c1F	MPTP inh 94.5 | MPTP counter 70.9
CCCCCNC(=O)C(c1cc2ccccc2o1)n1c(=O)c(-c2cc3ccccc3[nH]2)nc2ccccc21 (centres undefined)	none (no result: NR3A LBD binder)
O=C(O)c1ccc(Nc2nc3ccccc3nc2NS(=O)(=O)c2ccc(F)cc2)cc1	MPTP inh 75 | MPTP counter 70
CCOc1ccc(NC(=O)N(O)C2(C#N)CCCCC2)cc1	none
C[C@H](CO)N1C[C@H](C)[C@H](CN(C)C(=O)C2CC2)OCc2cnnn2CCCC1=O	none (no result: NR3A LBD binder)
CC(NC(=O)[C@H](C)NC(=O)[C@@H]1CSC2c3ccccc3C(=O)N21)c1ccccc1 (some centres undefined)	none
CC(=O)C1(C)C(=O)N(c2ccc(F)cc2)C(=O)N1c1ccc(F)cc1 (centres undefined)	none
Fc1ccc([C@@H]2CCNC[C@H]2COc2ccc3c(c2)OCO3)cc1	MPTP inh 98 | MPTP counter inactive
COc1cc(Nc2nc3ccccc3nc2NS(=O)(=O)c2ccc([N+](=O)[O-])cc2)cc(OC)c1OC	none
Cc1ccc2nc(Cl)c(C#N)cc2c1	none
CN1CCN(C2Cc3ccc(F)cc3Sc3cc(F)c(Cl)cc32)CC1 (centres undefined)	none
CCCOc1ccc(C(C(=O)OCCN(CC)CC)c2ccccc2)cc1 (centres undefined)	MPTP inh 82 | MPTP counter inactive | MPTP swell DR inactive | MPTP cs DR 73
C#CCOCCOCCOCCNc1nc(N2CCN(C(=O)[C@H](CCCCN)n3cc(CN)nn3)CC2)nc(N2CCN(C(=O)[C@H](CCCCN)n3cc([C@@H](N)[C@H](C)CC)nn3)CC2)n1	MPTP inh 88 | MPTP counter inactive | MPTP swell DR 6.4 | MPTP cs DR 65
Cn1cccc1-c1nc2ccc(NC(=O)c3ccco3)cc2[nH]1	none
NS(=O)(=O)c1ccc(NC(=O)Nc2ccc(Cl)cc2)cc1	MPTP inh 77 | MPTP counter 85
CCOc1ccccc1NC(=O)NCc1ccc(F)cc1	none
